# Sampled rows, rich in hits. Any-hit rate of the full collection: about 2%.
# CDK5 inh = CDK5/p35 (human) kinase inhibition; Q00535+Q15078; Recombinant CDK5/p35, ADP-Glo luminescence, 60 min; inhibition, % at 10 µM; hit rate 0.01% among 330,000;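 active = highest replicate inhibition of at least 50% and at least 75% of replicates reaching 50%; inconclusive = only one of the two criteria met; inactive = both criteria failed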
# S100A4 inh HTS = S100A4-myosin IIA interaction inhibition. P26447. S100A4/TAMRA-MyoIIA peptide fluorescence polarization. inhibition, % at 10.7 µM. hit rate 0.14% among 360,000;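 active = mean inhibition of at least 70% across replicates, with every replicate also reaching that level; inconclusive = mean inhibition reaches 70% but some replicates fall short; inactive = mean inhibition below 70%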
# Target sequence (P26447 whole entry, looked up): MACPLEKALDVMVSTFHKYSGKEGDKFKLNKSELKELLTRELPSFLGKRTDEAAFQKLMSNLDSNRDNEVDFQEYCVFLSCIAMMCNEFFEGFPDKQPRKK
#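 Test system: S100A4 monomer protein; Medium: HEPES pH 7.2 with CaCl2, KCl, NaCl, DTT, Triton; Probe or stimulus: TAMRA-labelled myosin IIA heavy-chain peptide probe, 5 nM; Doses: one dose per compound; Times: polarization read 5 min after assay mix addition, stable 5–60 min; Benchmarks: neutral control DMSO, positive control TFP.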
# C2C12 statin = protects C2C12 myotubes from simvastatin toxicity; hit rate 0.78% among 330,000; AID 602340; rescue of ATP level, % at 7.49 µM; ATP luminescence, 48 h; scaled: DMSO 0, geranylgeraniol control 100;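 active = mean ATP rescue above about 67%, or every replicate alone reaching that limit, limit read from the data, passing the limit was not always enough; inconclusive = no clear call, values can overlap the other calls; inactive = mean under the limit and some replicate under it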;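 also: myotubes were challenged with 10 µM simvastatin during compound exposure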
# CAL PDZ FP-1 = human CAL PDZ-peptide interaction inhibition; purified CAL PDZ, TMR-peptide fluorescence polarization, 1 h; hit rate 0.02% among 330,000; inhibition, % at 20 µM;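 active = highest replicate inhibition of at least 40%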
#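 System: tagged CAL PDZ domain. Schedule: 1 h room-temperature incubation prior to read. Signal: fluorescence polarization (mP). Measure: percent inhibition from loss of millipolarization.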
# dFosB activator = activators of mouse delta FosB homodimer; purified delta FosB, TAMRA-CDK5 oligo fluorescence polarization; percent of positive-control signal above neutral wells; hit rate 0.99% among 340,000; activation, % at 25 µM; P13346;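 active = mean activation above about 17%, with every replicate also reaching it, limit read from the data, passing the limit was not always enough; inconclusive = only one of the two conditions met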
# Target sequence (P13346 whole entry, looked up): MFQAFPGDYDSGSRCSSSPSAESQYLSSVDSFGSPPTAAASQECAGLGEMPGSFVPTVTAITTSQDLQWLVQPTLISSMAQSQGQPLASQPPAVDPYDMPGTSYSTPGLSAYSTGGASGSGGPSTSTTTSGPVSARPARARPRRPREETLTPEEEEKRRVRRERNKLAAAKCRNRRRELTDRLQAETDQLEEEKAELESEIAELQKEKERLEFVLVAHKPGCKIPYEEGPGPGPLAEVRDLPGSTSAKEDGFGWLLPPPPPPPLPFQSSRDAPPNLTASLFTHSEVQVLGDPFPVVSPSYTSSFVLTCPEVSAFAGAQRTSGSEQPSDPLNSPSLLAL
# CAL PDZ FP-2 = CAL PDZ (human) peptide binding inhibition | Q9HD26 | purified CAL PDZ, TMR-peptide fluorescence polarization, 1 h | inhibition, % at 24.9 µM | hit rate 0.92% among 300,000 | AID 602252;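 active = mean inhibition of at least 30% with at least half of replicates also reaching 30%; inconclusive = no clear call, values can overlap the other calls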
# A number is an active result; n = inactive; u = inconclusive; x = not tested or not shown; + = active, no number.
SMILES,CDK5 inh,S100A4 inh HTS,C2C12 statin,CAL PDZ FP-1,dFosB activator,CAL PDZ FP-2
COCC#Cc1ccc([C@H]2[C@H]3CN(C(=O)Nc4cc(F)ccc4F)CCCCN3[C@H]2CO)cc1,x,x,n,x,x,x
Cc1ccc(N2N=C(C(=O)O)CCC2=O)cc1Cl,n,n,124,n,n,n
Cc1ccc(NC(=O)CN(C)C(=O)c2ccc3[nH]c4c(c3c2)CC(C)CC4)cc1 (stereo unspecified),n,n,n,n,n,74.0
O=C(Nc1ccc(F)cc1)NC1CCN(Cc2nnnn2Cc2ccco2)CC1,n,x,95.1,n,n,n
O=S(=O)(Nc1ccc2cn[nH]c2c1)c1ccc(Cl)s1,n,n,x,n,n,n
COCCNC(=O)c1onc(CSc2ccc(F)cc2)c1C(=O)NCCOC,n,n,n,n,n,31.1
Cc1cccc(-c2nnc(SCC(=O)NC3CCCC3)o2)c1,n,n,n,n,n,86
C[C@H]1CN([C@@H](C)CO)C(=O)c2cccc(NC(=O)CCCCCC(=O)Nc3ccccc3N)c2O[C@H]1CN(C)S(=O)(=O)c1cccs1,x,n,x,x,x,x
Cc1nn(-c2ccccc2)c(N)c1C1(O)C(=O)Nc2ccc([N+](=O)[O-])cc21 (stereo unspecified),n,n,x,n,n,n
CCSc1sccc1C1C(C#N)=C(N)N(c2cccnc2)C2=C1C(=O)CC(C)(C)C2 (stereo unspecified),n,x,77.5,n,n,n
CCc1nc2ccc(C(=O)N(C)CC(=O)Nc3ccc(Cl)c(C(F)(F)F)c3)cc2nc1CC,n,n,n,n,n,n
COc1ccc(C(=O)Nc2nnc(S(=O)(=O)Cc3ccc(F)cc3)s2)cc1,n,n,n,n,n,n
Cc1ccc(CCNC(=O)C2CCCN(c3ncnc4c3nc3n4CCCCC3)C2)cc1 (stereo unspecified),n,n,n,n,n,x
Cc1ccc(OCC(=O)NNC(=O)CCC(=O)NCc2ccccc2)cc1,n,n,n,n,n,x
O=[N+]([O-])c1ccc(N2CCCCC2)s1,n,n,125,n,n,n
Cc1c(NC(=O)Nc2ccc(Cl)cc2)c(=O)n(-c2ccccc2)n1C,n,x,n,n,n,n
O=C(Cn1cnc2c(oc3nc4c(cc32)CCCC4)c1=O)Nc1ccccc1,n,n,n,n,n,n
Cc1ccccc1OCC(=O)OCC(=O)c1cc(C)n(C2CC2)c1C,n,n,n,n,n,46.5
Cc1cc(C)c(NC(=O)Cn2nnc(C(=O)Nc3ccc(F)cc3F)c2N)c(C)c1,n,n,n,n,25,n
COC(=O)CCC(=O)Nc1sc(C)c(C)c1C(N)=O,n,x,110.7,n,n,n
O=C(NC(N1CCCC1)C(Cl)(Cl)Cl)c1ccccc1 (stereo unspecified),n,x,x,n,n,n
CCOC(=O)c1c(NC(=O)c2ccc(S(=O)(=O)N3CCOCC3)cc2)sc2c1CCN(C(C)C)C2,n,n,n,n,n,n
COc1ccccc1OCC(=O)N1CCCC(Nc2ccc(F)c(F)c2)C1 (stereo unspecified),n,n,x,n,n,+
Cc1ccc(NC(=O)COc2ccc(/C=C3/SC(=Nc4ccccc4)N(Cc4cccnc4)C3=O)cc2)cc1,n,x,80.3,n,n,n
